In ChEMBL document CHEMBL3244152, “Pivaloyl esters of N,N-dialkylated dopamine congeners. Central dopamine-receptor stimulating activity” (1978):
The source made the active and inactive calls. The rule behind the calls is not given here.

Tests used:
Rattus norvegicus [1] = assay: Stimulation of dopamine receptor in sc dosed Sprague-Dawley rat assessed as reduction in Dopa accumulation in limbic forebrain by spectrofluorimetry; format: functional; settings: Limbic system, read-out: ID50 (the source's name)
In short: (§1)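 Pooled regions from two brains went to perchloric acid extraction, cation exchange and Dopa spectrofluorimetry. Dose giving 50% Dopa decrease came from least-squares double-reciprocal plots (1/% change vs 1/dose).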

Rattus norvegicus [2] = assay: Stimulation of dopamine receptor in sc dosed Sprague-Dawley rat assessed as reduction in Dopa accumulation in straitum by spectrofluorimetry; format: functional; settings: read-out: ID50 (the source's name); in short: as §1
Rattus norvegicus [3] = assay: Effect on motor activity in reserpinized Sprague-Dawley rat assessed as stereotyped movements at 20 umolkg, sc measured every 5 mins for 2 hrs by motility meter method; format: functional, organism-based
In short: (§2)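 Male Sprague-Dawley rats (200–350 g) were given reserpine 10 mg/kg ip 6 h before testing. Drug in 0.9% saline (neutral pH, 10 mL/kg) was given at 20 μmol/kg sc in the neck or 200 μmol/kg po by stomach tube. Rats were caged singly in motility meters at once, with counts recorded per 5-min period over 2 h; means n = 4-5.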

Rattus norvegicus [4] = assay: Effect on motor activity in reserpinized Sprague-Dawley rat assessed as stereotyped movements at 200 umolkg, po measured every 5 mins for 2 hrs by motility meter method; format: functional, organism-based; in short: as §2
Rattus norvegicus [5] = assay: Stimulation of dopamine receptor in Sprague-Dawley rat assessed as reduction in Dopa accumulation in at 1 mg/kg, sc by spectrofluorimetry; format: functional, organism-based; design: dose 1 mg/kg
Rattus norvegicus [6] = assay: Effect on motor activity in reserpinized Sprague-Dawley rat assessed as stereotyped movements at 2 umolkg, sc measured every 5 mins for 2 hrs by motility meter method; format: functional, organism-based
In short: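 Male Sprague-Dawley rats (200–350 g) given reserpine 10 mg/kg ip 6 h before testing. Drug dissolved in saline (0.9%), neutral pH, 10 mL/kg, injected sc in the neck. Each rat then placed alone in a test cage inside a motility meter. Counts were recorded per 5-min period for 2 h, with gross behavior watched through a mirror. Means, n = 4-5.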

Rattus norvegicus [7] = assay: Effect on motor activity in reserpinized Sprague-Dawley rat assessed as stereotyped movements at 20 umolkg, sc measured up to 10 mins by motility meter method; format: functional, organism-based; in short: as §2

Compound	ED50 (Rattus norvegicus [1]) [µmol/kg]	ED50 (Rattus norvegicus [2]) [µmol/kg]	Activity (Rattus norvegicus [3])	Activity (Rattus norvegicus [4])	Activity (Rattus norvegicus [5])	Activity (Rattus norvegicus [6])	Activity (Rattus norvegicus [7])
CCCN(CCC)CCc1ccc(OC(=O)C(C)(C)C)c(OC(=O)C(C)(C)C)c1	28	33	Active	inactive			
CCCN(CCC)CCc1ccc(O)c(O)c1	25	20		inactive			
CCCCN(CCCC)CCc1ccc(OC(=O)C(C)(C)C)c(OC(=O)C(C)(C)C)c1	> 180	> 180	inactive	inactive			
CC(N)Cc1ccccc1 (configuration not stated)					inactive		
CCN(CC)CCc1ccc(OC(=O)C(C)(C)C)c(OC(=O)C(C)(C)C)c1	> 27	> 27	inactive	inactive			
CN1CCc2cccc3c2[C@H]1Cc1ccc(OC(=O)C(C)(C)C)c(OC(=O)C(C)(C)C)c1-3						Active	
CN(C)CCc1ccc(OC(=O)C(C)(C)C)c(OC(=O)C(C)(C)C)c1	> 45	> 45	inactive	inactive			
CN1CCc2cccc3c2[C@H]1Cc1ccc(O)c(O)c1-3 [APOMORPHINE]	0.23	0.23				Active	
CCCN(CCC)CCc1cccc(OC)c1	> 45	> 45	inactive	inactive			
CCCN(CCC)CCc1cccc(O)c1	5.7	1.8	Active	inactive			
CCCN(CCC)CCc1cccc(OC(=O)C(C)(C)C)c1	2.7	1.8	Active	inactive			inactive
